Reference: ChEMBL document CHEMBL4819149, “A facile reaction to access novel structural sulfonyl-hybridized imidazolyl ethanols as potential DNA-targeting antibacterial agents” (Bioorg Med Chem Lett, 2021)
≈ marks a conversion by molar mass, not a printed value.

Assays:
Assay type in all cases: functional
[1] = system: Staphylococcus aureus; assay: Antibacterial activity against methicillin-resistant Staphylococcus aureus assessed as bacterial growth inhibition by broth microdilution method
Outline: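 MIC read by micro broth dilution; values given in μg/mL.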

[2] = system: Enterococcus faecalis; assay: Antibacterial activity against Enterococcus faecalis assessed as bacterial growth inhibition by broth microdilution method
Outline: (§1)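 MIC values reported in µg/mL, determined by broth microdilution in microdilution plates.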

[3] = system: Staphylococcus aureus; assay: Antibacterial activity against Staphylococcus aureus assessed as bacterial growth inhibition by broth microdilution method; outline: as §1
[4] = system: Staphylococcus aureus; assay: Antibacterial activity against Staphylococcus aureus ATCC 25923 assessed as bacterial growth inhibition by broth microdilution method; outline: as §1
[5] = system: Staphylococcus aureus; assay: Antibacterial activity against Staphylococcus aureus ATCC 29213 assessed as bacterial growth inhibition by broth microdilution method; outline: as §1
[6] = system: Klebsiella pneumoniae; assay: Antibacterial activity against Klebsiella pneumonia assessed as bacterial growth inhibition by broth microdilution method; outline: as §1
[7] = system: Pseudomonas aeruginosa; assay: Antibacterial activity against Pseudomonas aeruginosa ATCC 27853 assessed as bacterial growth inhibition by broth microdilution method; outline: as §1
[8] = system: Pseudomonas aeruginosa; assay: Antibacterial activity against Pseudomonas aeruginosa assessed as bacterial growth inhibition by broth microdilution method; outline: as §1
[9] = system: Acinetobacter baumannii; assay: Antibacterial activity against Acinetobacter baumannii assessed as bacterial growth inhibition by broth microdilution method; outline: as §1
[10] = system: Escherichia coli; assay: Antibacterial activity against Escherichia coli assessed as bacterial growth inhibition by broth microdilution method; outline: as §1
[11] = system: Escherichia coli; assay: Antibacterial activity against Escherichia coli ATCC 25922 assessed as bacterial growth inhibition by broth microdilution method; outline: as §1

SMILES | MIC [1] [µg/mL] | MIC [2] [µg/mL] | MIC [3] [µg/mL] | MIC [4] [µg/mL] | MIC [5] [µg/mL] | MIC [6] [µg/mL] | MIC [7] [µg/mL] | MIC [8] [µg/mL] | MIC [9] [µg/mL] | MIC [10] [µg/mL] | MIC [11] [µg/mL]
CC(=O)Nc1ccc(S(=O)(=O)CC(CO)n2ccnc2)cc1 (stereo unspecified) | 32 (≈ 99 µM) | 32 (≈ 99 µM) | 64 (≈ 198 µM) | 64 (≈ 198 µM) | 32 (≈ 99 µM) | 128 (≈ 396 µM) | 64 (≈ 198 µM) | 128 (≈ 396 µM) | 64 (≈ 198 µM) | 64 (≈ 198 µM) | 64 (≈ 198 µM)
CCc1nc(I)cn1C(CO)CS(=O)(=O)c1ccc(N)cc1 (stereo unspecified) | 16 (≈ 36.8 µM) | 64 (≈ 147 µM) | 64 (≈ 147 µM) | 64 (≈ 147 µM) | 64 (≈ 147 µM) | 256 (≈ 588 µM) | 32 (≈ 73.5 µM) | 256 (≈ 588 µM) | 64 (≈ 147 µM) | 64 (≈ 147 µM) | 32 (≈ 73.5 µM)
CCc1nc(C)cn1C(CO)CS(=O)(=O)c1ccc(N)cc1 (stereo unspecified) | 16 (≈ 49.5 µM) | 16 (≈ 49.5 µM) | 64 (≈ 198 µM) | 64 (≈ 198 µM) | 128 (≈ 396 µM) | 128 (≈ 396 µM) | 32 (≈ 98.9 µM) | 128 (≈ 396 µM) | 64 (≈ 198 µM) | 64 (≈ 198 µM) | 32 (≈ 98.9 µM)
CCc1nccn1C(CO)CS(=O)(=O)c1ccc(NC(C)=O)cc1 (stereo unspecified) | 32 (≈ 91.1 µM) | 32 (≈ 91.1 µM) | 64 (≈ 182 µM) | 64 (≈ 182 µM) | 16 (≈ 45.5 µM) | 128 (≈ 364 µM) | 64 (≈ 182 µM) | 256 (≈ 728 µM) | 16 (≈ 45.5 µM) | 64 (≈ 182 µM) | 32 (≈ 91.1 µM)
Nc1ccc(S(=O)(=O)CC(CO)n2cnc(I)c2)cc1 (stereo unspecified) | 64 (≈ 157 µM) | 256 (≈ 629 µM) | 64 (≈ 157 µM) | 64 (≈ 157 µM) | 64 (≈ 157 µM) | 256 (≈ 629 µM) | 32 (≈ 78.6 µM) | 256 (≈ 629 µM) | 64 (≈ 157 µM) | 64 (≈ 157 µM) | 32 (≈ 78.6 µM)
CC(=O)Nc1ccc(S(=O)(=O)CC(CO)n2cnc(C)c2)cc1 (stereo unspecified) | 16 (≈ 47.4 µM) | 64 (≈ 190 µM) | 128 (≈ 379 µM) | 64 (≈ 190 µM) | 32 (≈ 94.8 µM) | 32 (≈ 94.8 µM) | 32 (≈ 94.8 µM) | 128 (≈ 379 µM) | 64 (≈ 190 µM) | 64 (≈ 190 µM) | 64 (≈ 190 µM)
